# According to ChEMBL document CHEMBL1649330, “Multicenter study for defining the breakpoint for rifampin resistance in Neisseria meningitidis by rpoB sequencing” (2010):
# Key:
# Type in all cases: functional
# [1] = system: Neisseria meningitidis; assay: Antimicrobial activity against Neisseria meningitidis expressing wild type rpoB31 allele by Etest
# Summary of the method: (§1)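 Rifampin MIC by Etest on meningococcal isolates from participating national laboratories, with rpoB sequenced for each isolate. Values are geometric means of MICs over all isolates carrying a given allele that lacks alterations at S548, H552 and S557 and lacks D542V. Only alleles represented by at least five isolates were reported.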
# [2] = system: Neisseria meningitidis; assay: Antimicrobial activity against Neisseria meningitidis harboring rpoB26 D542N and S557F mutant allele by Etest
# Summary of the method: (§2)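 Rifampin MIC by Etest on meningococcal clinical isolates collected by the participating national laboratories, with MIC read in mg/liter. The rpoB gene of each isolate was sequenced and assigned to an allele. Isolates were serogrouped by agglutination with serogroup-specific antisera.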
# [3] = system: Neisseria meningitidis; assay: Antimicrobial activity against Neisseria meningitidis harboring rpoB50 S557F mutant allele by Etest; summary of the method: as §2
# [4] = system: Neisseria meningitidis; assay: Antimicrobial activity against Neisseria meningitidis harboring rpoB39 D542V mutant allele by Etest; summary of the method: as §2
# [5] = system: Neisseria meningitidis; assay: Antimicrobial activity against Neisseria meningitidis harboring rpoB36 H552N mutant allele by Etest; summary of the method: as §2
# [6] = system: Neisseria meningitidis; assay: Antimicrobial activity against Neisseria meningitidis harboring rpoB23 S548F mutant allele by Etest; summary of the method: as §2
# [7] = system: Neisseria meningitidis; assay: Antimicrobial activity against Neisseria meningitidis expressing wild type rpoB28 allele by Etest; summary of the method: as §1
# [8] = system: Neisseria meningitidis; assay: Antimicrobial activity against Neisseria meningitidis expressing wild type rpoB1 allele by Etest; summary of the method: as §1
# [9] = system: Neisseria meningitidis; assay: Antimicrobial activity against Neisseria meningitidis expressing wild type rpoB4 allele by Etest; summary of the method: as §1
# [10] = system: Neisseria meningitidis; assay: Antimicrobial activity against Neisseria meningitidis harboring rpoB45 D542V mutant allele by Etest; summary of the method: as §2
# [11] = system: Neisseria meningitidis; assay: Antimicrobial activity against Neisseria meningitidis harboring rpoB10 H552R mutant allele by Etest; summary of the method: as §2
# [12] = system: Neisseria meningitidis; assay: Antimicrobial activity against Neisseria meningitidis expressing wild type rpoB18 allele by Etest; summary of the method: as §1
# [13] = system: Neisseria meningitidis; assay: Antimicrobial activity against Neisseria meningitidis harboring rpoB44 H552Y mutant allele by Etest; summary of the method: as §2
# [14] = system: Neisseria meningitidis; assay: Antimicrobial activity against Neisseria meningitidis harboring rpoB57 D542N mutant allele by Etest; summary of the method: as §2
# [15] = system: Neisseria meningitidis; assay: Antimicrobial activity against Neisseria meningitidis harboring rpoB51 H552Y mutant allele by Etest; summary of the method: as §2
# [16] = system: Neisseria meningitidis; assay: Antimicrobial activity against Neisseria meningitidis harboring rpoB14 S548F mutant allele by Etest; summary of the method: as §2
# [17] = system: Neisseria meningitidis; assay: Antimicrobial activity against Neisseria meningitidis harboring rpoB53 G560S mutant allele by Etest; summary of the method: as §2
# [18] = system: Neisseria meningitidis; assay: Antimicrobial activity against Neisseria meningitidis expressing wild type rpoB9 allele by Etest; summary of the method: as §1
# [19] = system: Neisseria meningitidis; assay: Antimicrobial activity against Neisseria meningitidis harboring rpoB37 G560S mutant allele by Etest; summary of the method: as §2
# [20] = system: Neisseria meningitidis; assay: Antimicrobial activity against Neisseria meningitidis harboring rpoB13 H552Y mutant allele by Etest; summary of the method: as §2
# [21] = system: Neisseria meningitidis; assay: Antimicrobial activity against Neisseria meningitidis expressing wild type rpoB5 allele by Etest; summary of the method: as §1
# [22] = system: Neisseria meningitidis; assay: Antimicrobial activity against Neisseria meningitidis harboring rpoB46 H552N mutant allele by Etest; summary of the method: as §2
# [23] = system: Neisseria meningitidis; assay: Antimicrobial activity against Neisseria meningitidis harboring rpoB32 H552Y mutant allele by Etest; summary of the method: as §2
# [24] = system: Neisseria meningitidis; assay: Antimicrobial activity against Neisseria meningitidis expressing wild type rpoB27 allele by Etest; summary of the method: as §1
# [25] = system: Neisseria meningitidis; assay: Antimicrobial activity against Neisseria meningitidis expressing wild type rpoB40 allele by Etest; summary of the method: as §1
# [26] = system: Neisseria meningitidis; assay: Antimicrobial activity against Neisseria meningitidis harboring rpoB11 H552N mutant allele by Etest; summary of the method: as §2
# [27] = system: Neisseria meningitidis; assay: Antimicrobial activity against Neisseria meningitidis harboring rpoB16 H552Y mutant allele by Etest; summary of the method: as §2
# [28] = system: Neisseria meningitidis; assay: Antimicrobial activity against Neisseria meningitidis expressing wild type rpoB34 allele by Etest; summary of the method: as §1
# [29] = system: Neisseria meningitidis; assay: Antimicrobial activity against Neisseria meningitidis expressing wild type rpoB2 allele by Etest; summary of the method: as §1
# [30] = system: Neisseria meningitidis; assay: Antimicrobial activity against Neisseria meningitidis harboring rpoB20 H552Y mutant allele by Etest; summary of the method: as §2
# [31] = system: Neisseria meningitidis; assay: Antimicrobial activity against Neisseria meningitidis harboring rpoB17 H552Y mutant allele by Etest; summary of the method: as §2
# [32] = system: Neisseria meningitidis; assay: Antimicrobial activity against Neisseria meningitidis harboring rpoB15 H552N mutant allele by Etest; summary of the method: as §2
# [33] = system: Neisseria meningitidis; assay: Antimicrobial activity against Neisseria meningitidis harboring rpoB19 S557F mutant allele by Etest; summary of the method: as §2
# [34] = system: Neisseria meningitidis; assay: Antimicrobial activity against Neisseria meningitidis harboring rpoB12 H552L mutant allele by Etest; summary of the method: as §2
structure (smiles),measurement,setting,value
CO[C@H]1/C=C/O[C@@]2(C)Oc3c(C)c(O)c4c(O)c(c(/C=N/N5CCN(C)CC5)c(O)c4c3C2=O)NC(=O)/C(C)=C\C=C\[C@H](C)[C@H](O)[C@@H](C)[C@@H](O)[C@@H](C)[C@H](OC(C)=O)[C@@H]1C [RIFAMPIN],MIC,[1],0.015 µg/mL
same,MIC,[2],> 32 µg/mL
same,MIC,[3],> 32 µg/mL
same,MIC,[4],> 32 µg/mL
same,MIC,[5],8 µg/mL
same,MIC,[6],> 32 µg/mL
same,MIC,[7],0.025 µg/mL
same,MIC,[8],0.225 µg/mL
same,MIC,[9],0.089 µg/mL
same,MIC,[10],256 µg/mL
same,MIC,[11],> 32 µg/mL
same,MIC,[12],0.024 µg/mL
same,MIC,[13],256 µg/mL
same,MIC,[14],0.125 µg/mL
same,MIC,[15],> 32 µg/mL
same,MIC,[16],> 32 µg/mL
same,MIC,[17],0.125 µg/mL
same,MIC,[18],0.065 µg/mL
same,MIC,[19],8 µg/mL
same,MIC,[20],> 32 µg/mL
same,MIC,[21],0.061 µg/mL
same,MIC,[22],256 µg/mL
same,MIC,[23],> 32 µg/mL
same,MIC,[24],0.15 µg/mL
same,MIC,[25],0.034 µg/mL
same,MIC,[26],> 32 µg/mL
same,MIC,[27],> 32 µg/mL
same,MIC,[28],0.029 µg/mL
same,MIC,[29],0.057 µg/mL
same,MIC,[30],> 32 µg/mL
same,MIC,[31],> 32 µg/mL
same,MIC,[32],> 32 µg/mL
same,MIC,[33],> 32 µg/mL
same,MIC,[34],> 32 µg/mL
